Values after ≈ are worked out from the molar mass of the structure shown. Active and inactive are the calls of the source. The calls are words filed in the database; no cut-off is given here.
Test system: Pseudomonas aeruginosa
Test: Antibacterial activity against Pseudomonas aeruginosa after 24 hrs by agar cup diffusion method
Type: functional
Conditions: not given
Method in brief: (§1)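 Nutrient agar seeded with culture, poured 3–4 mm; six 10 mm cups per plate, one as DMF solvent control. Compounds dissolved in DMF (stock 1 mg/mL), two-fold serial dilutions 32–512 µg/mL, 0.1 mL per cup. Incubation 24 h at 37 °C; inhibition zone diameter read in mm. MIC taken as intercept of log concentration versus zone diameter plot; ciprofloxacin reference.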

SMILES	MIC [µg/mL]
O=C(Nc1ccc(Cl)cc1)c1nn(-c2ccccc2)c(-c2ccccc2)c1C(=O)c1ccccc1	25.1 (≈ 52.5 µM)
O=C(Nc1ccc(S(=O)(=O)Nc2ncccn2)cc1)c1nn(-c2ccccc2)c(-c2ccccc2)c1C(=O)c1ccccc1	44.3 (≈ 73.8 µM)

More lines, now with the values ahead:

MIC [µg/mL]	SMILES
10.3 (≈ 20.9 µM)	O=C(Nc1ccc(Cl)cc1)c1nn(-c2ccccc2)c(-c2ccccc2)c1/C(=N/O)c1ccccc1
9.7 (≈ 19.9 µM)	COc1ccc(NC(=O)c2nn(-c3ccccc3)c(-c3ccccc3)c2/C(=N/O)c2ccccc2)cc1
1.92 (≈ 5.21 µM)	O=C(O)c1nn(-c2ccccc2)c(-c2ccccc2)c1C(=O)c1ccccc1

Test system: not listed separately
Test: Nitric oxide release in phosphate buffer at pH 7.4 after 1 hr by Griess diazotization reaction method in presence of L-cysteine
Design: concentration or dose not given beside the values
Conditions: not given
Method in brief: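 Incubation in pH 7.4 phosphate buffer with L-cysteine for 1 h at 37 °C. Then 1 mL of mixture treated with Griess reagent (sulfanilamide, N-naphthylethylenediamine, phosphoric acid); absorbance read at 540 nm after 25 min. Nitrite quantified against sodium nitrite standard curve; % release = found/theoretical NO × 100.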

SMILES	Activity [%]
O=C(Nc1ccc(Cl)cc1)c1nn(-c2ccccc2)c(-c2ccccc2)c1/C(=N/O)c1ccccc1	7.8
COc1ccc(NC(=O)c2nn(-c3ccccc3)c(-c3ccccc3)c2/C(=N/O)c2ccccc2)cc1	8

Test system: Escherichia coli
Test: Antibacterial activity against Escherichia coli C-600 after 24 hrs by agar cup diffusion method
Type: functional
Conditions: not given
Method in brief: as §1

MIC	SMILES
inactive	O=C(Nc1ccc(Cl)cc1)c1nn(-c2ccccc2)c(-c2ccccc2)c1C(=O)c1ccccc1
inactive	O=C(Nc1ccc(S(=O)(=O)Nc2ncccn2)cc1)c1nn(-c2ccccc2)c(-c2ccccc2)c1C(=O)c1ccccc1

Same assay, conditions: C-600, 24 h

MIC [µg/mL]	SMILES
14.1 (≈ 28.6 µM)	O=C(Nc1ccc(Cl)cc1)c1nn(-c2ccccc2)c(-c2ccccc2)c1/C(=N/O)c1ccccc1
2.88 (≈ 5.9 µM)	COc1ccc(NC(=O)c2nn(-c3ccccc3)c(-c3ccccc3)c2/C(=N/O)c2ccccc2)cc1
16.1 (≈ 43.7 µM)	O=C(O)c1nn(-c2ccccc2)c(-c2ccccc2)c1C(=O)c1ccccc1

Test system: Bacillus subtilis
Test: Antibacterial activity against Bacillus subtilis after 24 hrs by agar cup diffusion method
Type: functional
Conditions: not given
Method in brief: as §1

SMILES	MIC
O=C(Nc1ccc(Cl)cc1)c1nn(-c2ccccc2)c(-c2ccccc2)c1C(=O)c1ccccc1	inactive
O=C(Nc1ccc(S(=O)(=O)Nc2ncccn2)cc1)c1nn(-c2ccccc2)c(-c2ccccc2)c1C(=O)c1ccccc1	47 µg/mL (≈ 78.3 µM)

Further lines, results first:

MIC	SMILES
5.82 µg/mL (≈ 11.8 µM)	O=C(Nc1ccc(Cl)cc1)c1nn(-c2ccccc2)c(-c2ccccc2)c1/C(=N/O)c1ccccc1
43.9 µg/mL (≈ 89.8 µM)	COc1ccc(NC(=O)c2nn(-c3ccccc3)c(-c3ccccc3)c2/C(=N/O)c2ccccc2)cc1
10.8 µg/mL (≈ 29.2 µM)	O=C(O)c1nn(-c2ccccc2)c(-c2ccccc2)c1C(=O)c1ccccc1

Test system: Staphylococcus aureus
Test: Antibacterial activity against Staphylococcus aureus NCTC 6571 after 24 hrs by agar cup diffusion method
Type: functional
Conditions: not given
Method in brief: as §1

SMILES	MIC
O=C(Nc1ccc(Cl)cc1)c1nn(-c2ccccc2)c(-c2ccccc2)c1C(=O)c1ccccc1	inactive
O=C(Nc1ccc(S(=O)(=O)Nc2ncccn2)cc1)c1nn(-c2ccccc2)c(-c2ccccc2)c1C(=O)c1ccccc1	inactive

More lines, now with the values ahead:

MIC	SMILES
inactive	COc1ccc(NC(=O)c2nn(-c3ccccc3)c(-c3ccccc3)c2/C(=N/O)c2ccccc2)cc1
inactive	O=C(O)c1nn(-c2ccccc2)c(-c2ccccc2)c1C(=O)c1ccccc1

Same assay, conditions: NCTC 6571, 24 h

MIC [µg/mL]	SMILES
90.4 (≈ 183 µM)	O=C(Nc1ccc(Cl)cc1)c1nn(-c2ccccc2)c(-c2ccccc2)c1/C(=N/O)c1ccccc1

Test system: Rattus norvegicus
Test: Antiinflammatory activity in albino rat assessed as inhibition of carrageenan-induced paw edema at 100 mg/kg, po administered 30 mins prior to carrageenan challenge measured after 1 hr
Type: functional
Conditions: not given
Method in brief: (§2)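 Male albino rats, 140–150 g, groups of 5, acclimatized 3 days, water only on the last day. Oral dosing in carboxymethylcellulose vehicle 30 min before subplantar 1% carrageenan (0.1 mL) into one hind paw; contralateral paw given saline. Paw thickness by digital plethysmometer at 0–5 h. Percent inhibition from difference between paws, treated versus vehicle control; indomethacin reference; mean ± SEM.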

SMILES	inhibition in vivo at 100 mg/kg [%]
O=C(Nc1ccc(Cl)cc1)c1nn(-c2ccccc2)c(-c2ccccc2)c1C(=O)c1ccccc1	45.5
O=C(Nc1ccc(S(=O)(=O)Nc2ncccn2)cc1)c1nn(-c2ccccc2)c(-c2ccccc2)c1C(=O)c1ccccc1	18.2
O=C(Nc1ccc(Cl)cc1)c1nn(-c2ccccc2)c(-c2ccccc2)c1/C(=N/O)c1ccccc1	23.6
COc1ccc(NC(=O)c2nn(-c3ccccc3)c(-c3ccccc3)c2/C(=N/O)c2ccccc2)cc1	30.9
O=C(O)c1nn(-c2ccccc2)c(-c2ccccc2)c1C(=O)c1ccccc1	32.7

Test system: Rattus norvegicus
Test: Antiinflammatory activity in albino rat assessed as inhibition of carrageenan-induced paw edema at 100 mg/kg, po administered 30 mins prior to carrageenan challenge measured after 2 hrs
Type: functional
Conditions: not given
Method in brief: as §2

SMILES	inhibition in vivo at 100 mg/kg [%]
O=C(Nc1ccc(Cl)cc1)c1nn(-c2ccccc2)c(-c2ccccc2)c1C(=O)c1ccccc1	40
O=C(Nc1ccc(S(=O)(=O)Nc2ncccn2)cc1)c1nn(-c2ccccc2)c(-c2ccccc2)c1C(=O)c1ccccc1	18.2
O=C(Nc1ccc(Cl)cc1)c1nn(-c2ccccc2)c(-c2ccccc2)c1/C(=N/O)c1ccccc1	23.3
COc1ccc(NC(=O)c2nn(-c3ccccc3)c(-c3ccccc3)c2/C(=N/O)c2ccccc2)cc1	25
O=C(O)c1nn(-c2ccccc2)c(-c2ccccc2)c1C(=O)c1ccccc1	35

Test system: Rattus norvegicus
Test: Antiinflammatory activity in albino rat assessed as inhibition of carrageenan-induced paw edema at 100 mg/kg, po administered 30 mins prior to carrageenan challenge measured after 3 hrs
Type: functional
Conditions: not given
Method in brief: as §2

SMILES	inhibition in vivo at 100 mg/kg [%]
O=C(Nc1ccc(Cl)cc1)c1nn(-c2ccccc2)c(-c2ccccc2)c1C(=O)c1ccccc1	35
O=C(Nc1ccc(S(=O)(=O)Nc2ncccn2)cc1)c1nn(-c2ccccc2)c(-c2ccccc2)c1C(=O)c1ccccc1	25
O=C(Nc1ccc(Cl)cc1)c1nn(-c2ccccc2)c(-c2ccccc2)c1/C(=N/O)c1ccccc1	47.6
COc1ccc(NC(=O)c2nn(-c3ccccc3)c(-c3ccccc3)c2/C(=N/O)c2ccccc2)cc1	36.5
O=C(O)c1nn(-c2ccccc2)c(-c2ccccc2)c1C(=O)c1ccccc1	36.5

Test system: Rattus norvegicus
Test: Antiinflammatory activity in albino rat assessed as inhibition of carrageenan-induced paw edema at 100 mg/kg, po administered 30 mins prior to carrageenan challenge measured after 4 hrs
Type: functional
Conditions: not given
Method in brief: as §2

SMILES	inhibition in vivo at 100 mg/kg [%]
O=C(Nc1ccc(Cl)cc1)c1nn(-c2ccccc2)c(-c2ccccc2)c1C(=O)c1ccccc1	36.5
O=C(Nc1ccc(S(=O)(=O)Nc2ncccn2)cc1)c1nn(-c2ccccc2)c(-c2ccccc2)c1C(=O)c1ccccc1	27
O=C(Nc1ccc(Cl)cc1)c1nn(-c2ccccc2)c(-c2ccccc2)c1/C(=N/O)c1ccccc1	55.9
COc1ccc(NC(=O)c2nn(-c3ccccc3)c(-c3ccccc3)c2/C(=N/O)c2ccccc2)cc1	51.5
O=C(O)c1nn(-c2ccccc2)c(-c2ccccc2)c1C(=O)c1ccccc1	51.5

Test system: Rattus norvegicus
Test: Antiinflammatory activity in albino rat assessed as inhibition of carrageenan-induced paw edema at 100 mg/kg, po administered 30 mins prior to carrageenan challenge measured after 5 hrs
Type: functional
Conditions: not given
Method in brief: as §2

SMILES	inhibition in vivo at 100 mg/kg [%]
O=C(Nc1ccc(Cl)cc1)c1nn(-c2ccccc2)c(-c2ccccc2)c1C(=O)c1ccccc1	55.9
O=C(Nc1ccc(S(=O)(=O)Nc2ncccn2)cc1)c1nn(-c2ccccc2)c(-c2ccccc2)c1C(=O)c1ccccc1	41.2
O=C(Nc1ccc(Cl)cc1)c1nn(-c2ccccc2)c(-c2ccccc2)c1/C(=N/O)c1ccccc1	60.9
COc1ccc(NC(=O)c2nn(-c3ccccc3)c(-c3ccccc3)c2/C(=N/O)c2ccccc2)cc1	56.5
O=C(O)c1nn(-c2ccccc2)c(-c2ccccc2)c1C(=O)c1ccccc1	56.6

Test system: Rattus norvegicus
Test: Gastrointestinal toxicity in albino rat assessed as ulcer index at 100 mg/kg, po
Type: organism-based
Design: dose 100 mg/kg, route oral
Conditions: in vivo
Method in brief: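 Rats from the paw edema study killed by ether overdose; stomachs removed, opened and examined for visible lesions. Each lesion scored 0–5 by length (0 none, 1 petechiae, 2 <1 mm, 3 1–2 mm, 4 2–4 mm, 5 >4 mm erosions). Scores summed per rat; group ulcer index is the mean lesion score.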

SMILES	UI
O=C(Nc1ccc(Cl)cc1)c1nn(-c2ccccc2)c(-c2ccccc2)c1C(=O)c1ccccc1	20.3
O=C(Nc1ccc(S(=O)(=O)Nc2ncccn2)cc1)c1nn(-c2ccccc2)c(-c2ccccc2)c1C(=O)c1ccccc1	9.3
COc1ccc2c(c1)c(CC(=O)O)c(C)n2C(=O)c1ccc(Cl)cc1 [INDOMETHACIN]	69.5
O=C(Nc1ccc(Cl)cc1)c1nn(-c2ccccc2)c(-c2ccccc2)c1/C(=N/O)c1ccccc1	7.5
COc1ccc(NC(=O)c2nn(-c3ccccc3)c(-c3ccccc3)c2/C(=N/O)c2ccccc2)cc1	8.5
O=C(O)c1nn(-c2ccccc2)c(-c2ccccc2)c1C(=O)c1ccccc1	8

Test system: Rattus norvegicus
Test: Gastrointestinal toxicity in albino rat assessed as incidence of gastric ulceration at 100 mg/kg, po by histopathological study
Type: organism-based, Stomach
Design: dose 100 mg/kg, route oral
Conditions: in vivo
Method in brief: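 Gastric sections dewaxed, rehydrated, stained with haematoxylin 5–7 min, differentiated in 1% HCl in 70% alcohol, stained with 1% eosin 10 min, dehydrated, cleared in xylene, mounted and examined by light microscopy.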

SMILES	Activity
O=C(Nc1ccc(Cl)cc1)c1nn(-c2ccccc2)c(-c2ccccc2)c1C(=O)c1ccccc1	Toxic
O=C(Nc1ccc(Cl)cc1)c1nn(-c2ccccc2)c(-c2ccccc2)c1/C(=N/O)c1ccccc1	Non-toxic

Test system: Rattus norvegicus
Test: Gastroprotective activity in albino rat assessed as preventive index at 100 mg/kg, po
Type: functional
Conditions: not given
Method in brief: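 Preventive index = (UI of ulcered group − UI of treated group)/UI of ulcered group × 100. UI from lesion scoring (0–5 by erosion length) of stomachs of rats from the paw edema study.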

SMILES	PI [%]
COc1ccc(NC(=O)c2nn(-c3ccccc3)c(-c3ccccc3)c2/C(=N/O)c2ccccc2)cc1	74

From ChEMBL document CHEMBL1158424, “Design, synthesis and biological investigation of certain pyrazole-3-carboxylic acid derivatives as novel carriers for nitric oxide” (Bioorg Med Chem, 2009)
